Measurements: the M2OR odorant receptor database
Residue numbers refer to the chain shown, from its start.

What was measured:
Conditions in all cases: stereoisomer not certain
OR4K13 (Homo sapiens) = molecular target: T1, OR4K13 (Homo sapiens) (UniProt Q8NH42)
T1 sequence (whole entry): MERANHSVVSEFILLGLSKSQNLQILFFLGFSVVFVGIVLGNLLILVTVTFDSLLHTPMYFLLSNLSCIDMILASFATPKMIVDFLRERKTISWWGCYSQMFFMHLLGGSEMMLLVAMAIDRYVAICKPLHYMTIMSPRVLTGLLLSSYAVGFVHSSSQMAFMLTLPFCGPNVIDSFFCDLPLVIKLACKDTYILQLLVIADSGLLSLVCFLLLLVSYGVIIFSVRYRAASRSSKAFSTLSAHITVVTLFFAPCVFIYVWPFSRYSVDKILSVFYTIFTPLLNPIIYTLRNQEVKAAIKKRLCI
Summary of the method: (§1)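 Assay methods differ from source to source, frequently being transient luciferase assays in mammalian cell lines. For each receptor–molecule pair, the label responsive (active) applies when the original authors judged the measured signal statistically different from baseline, and non-responsive (inactive) applies otherwise.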

OR4K14 (Homo sapiens) = molecular target: T2, OR4K14 (Homo sapiens) (UniProt Q8NGD5)
T2 sequence (whole entry): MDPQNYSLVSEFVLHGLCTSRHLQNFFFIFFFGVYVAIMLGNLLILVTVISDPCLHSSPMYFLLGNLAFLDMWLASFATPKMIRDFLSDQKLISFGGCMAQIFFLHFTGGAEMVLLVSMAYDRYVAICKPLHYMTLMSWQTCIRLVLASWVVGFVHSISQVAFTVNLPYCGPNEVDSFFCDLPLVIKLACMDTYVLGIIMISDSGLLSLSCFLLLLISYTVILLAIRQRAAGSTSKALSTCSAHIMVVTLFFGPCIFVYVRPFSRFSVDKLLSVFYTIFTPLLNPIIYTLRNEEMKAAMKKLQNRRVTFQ
Summary of the method: as §1

OR4K15 (Homo sapiens) = molecular target: T3, OR4K15 (Homo sapiens) (UniProt Q8NH41)
T3 sequence (whole entry): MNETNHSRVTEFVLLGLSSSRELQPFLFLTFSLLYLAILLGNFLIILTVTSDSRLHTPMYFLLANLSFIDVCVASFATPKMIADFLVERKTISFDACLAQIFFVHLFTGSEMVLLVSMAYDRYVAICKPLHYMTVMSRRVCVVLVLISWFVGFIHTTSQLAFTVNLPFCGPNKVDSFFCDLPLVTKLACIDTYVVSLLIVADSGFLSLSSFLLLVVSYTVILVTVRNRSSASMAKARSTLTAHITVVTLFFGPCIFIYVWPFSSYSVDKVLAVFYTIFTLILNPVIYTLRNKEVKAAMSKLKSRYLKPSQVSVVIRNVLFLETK
Summary of the method: as §1

OR4K17 (Homo sapiens) = molecular target: T4, OR4K17 (Homo sapiens) (UniProt Q8NGC6)
T4 sequence (whole entry): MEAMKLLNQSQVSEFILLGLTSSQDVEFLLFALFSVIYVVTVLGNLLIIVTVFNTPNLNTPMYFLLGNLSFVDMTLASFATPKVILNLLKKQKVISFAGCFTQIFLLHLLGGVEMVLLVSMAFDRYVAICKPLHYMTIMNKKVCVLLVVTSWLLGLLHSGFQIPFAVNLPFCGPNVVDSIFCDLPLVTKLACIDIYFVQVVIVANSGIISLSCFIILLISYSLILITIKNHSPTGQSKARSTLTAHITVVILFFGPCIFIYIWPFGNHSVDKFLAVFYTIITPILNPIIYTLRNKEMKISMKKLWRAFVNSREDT
Summary of the method: as §1

OR4K2 (Homo sapiens) = molecular target: T5, OR4K2 (Homo sapiens) (UniProt Q8NGD2)
T5 sequence (whole entry): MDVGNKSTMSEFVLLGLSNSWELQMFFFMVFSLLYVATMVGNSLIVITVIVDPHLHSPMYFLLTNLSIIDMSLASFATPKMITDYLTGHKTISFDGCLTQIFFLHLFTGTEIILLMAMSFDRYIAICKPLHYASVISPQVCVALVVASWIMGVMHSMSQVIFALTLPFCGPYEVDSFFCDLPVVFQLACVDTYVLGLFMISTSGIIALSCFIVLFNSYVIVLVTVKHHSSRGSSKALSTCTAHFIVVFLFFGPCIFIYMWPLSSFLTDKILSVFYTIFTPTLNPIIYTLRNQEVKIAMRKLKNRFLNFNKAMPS
Summary of the method: as §1

OR4K3 (Homo sapiens) = OR4K3 (Homo sapiens) (UniProt Q96R72)
OR4K3 (Homo sapiens), sequence (Q96R72 whole entry): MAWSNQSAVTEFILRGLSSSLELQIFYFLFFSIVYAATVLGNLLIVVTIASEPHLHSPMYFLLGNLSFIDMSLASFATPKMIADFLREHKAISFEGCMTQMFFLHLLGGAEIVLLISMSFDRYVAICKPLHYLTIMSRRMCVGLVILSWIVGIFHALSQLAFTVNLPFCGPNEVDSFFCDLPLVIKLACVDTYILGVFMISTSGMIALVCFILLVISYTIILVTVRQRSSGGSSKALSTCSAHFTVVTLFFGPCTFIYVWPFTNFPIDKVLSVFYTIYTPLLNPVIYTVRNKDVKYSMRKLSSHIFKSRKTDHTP
Summary of the method: as §1

OR4K5 (Homo sapiens) = molecular target: T6, OR4K5 (Homo sapiens) (UniProt Q8NGD3)
T6 sequence (whole entry): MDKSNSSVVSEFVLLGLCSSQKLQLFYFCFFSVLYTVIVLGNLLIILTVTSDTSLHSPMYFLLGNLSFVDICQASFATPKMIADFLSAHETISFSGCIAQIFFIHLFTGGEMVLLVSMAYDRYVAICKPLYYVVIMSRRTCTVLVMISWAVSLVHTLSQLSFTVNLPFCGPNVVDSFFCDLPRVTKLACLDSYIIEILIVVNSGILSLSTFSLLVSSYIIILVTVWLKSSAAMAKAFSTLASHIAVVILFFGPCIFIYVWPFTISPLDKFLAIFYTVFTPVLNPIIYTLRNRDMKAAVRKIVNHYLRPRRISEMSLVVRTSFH
Summary of the method: as §1

OR4K1 R304H = system: T7, OR4K1 R304H
T7 sequence (whole entry): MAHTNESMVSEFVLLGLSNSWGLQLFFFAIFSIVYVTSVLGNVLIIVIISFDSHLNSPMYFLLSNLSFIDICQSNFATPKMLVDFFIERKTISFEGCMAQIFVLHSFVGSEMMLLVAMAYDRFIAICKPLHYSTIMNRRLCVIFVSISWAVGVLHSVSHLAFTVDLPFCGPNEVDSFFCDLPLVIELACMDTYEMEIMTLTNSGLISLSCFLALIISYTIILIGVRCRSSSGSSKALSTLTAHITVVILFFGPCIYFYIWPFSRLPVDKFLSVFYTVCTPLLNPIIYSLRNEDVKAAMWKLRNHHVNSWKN
Summary of the method: as §1

OR4K2 = system: T8, OR4K2
T8 sequence (whole entry): T5 sequence (whole entry) with N307I
Summary of the method: as §1

OR4KF = system: T9, OR4KF
T9 sequence (whole entry): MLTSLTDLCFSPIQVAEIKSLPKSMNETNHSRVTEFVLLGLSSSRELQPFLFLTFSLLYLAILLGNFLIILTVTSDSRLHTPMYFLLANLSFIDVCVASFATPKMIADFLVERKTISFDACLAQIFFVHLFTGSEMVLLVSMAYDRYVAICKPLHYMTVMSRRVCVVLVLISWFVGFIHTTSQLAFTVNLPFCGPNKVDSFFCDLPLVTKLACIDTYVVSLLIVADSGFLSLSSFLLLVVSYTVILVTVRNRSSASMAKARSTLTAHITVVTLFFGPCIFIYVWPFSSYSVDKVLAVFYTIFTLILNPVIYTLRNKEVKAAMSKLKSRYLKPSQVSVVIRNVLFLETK
Summary of the method: as §1

Measured: odorant receptor agonist call

CC1CCCCCCCCCCCCC(=O)C1 (stereo unspecified)
not listed: OR4K1 R304H | OR4K2 | OR4KF
inactive: all other assays above

CCC1OC(C)=C(O)C1=O (stereo unspecified)
not listed: OR4K15 (Homo sapiens) | OR4K17 (Homo sapiens) | OR4K3 (Homo sapiens)
inactive: all other assays above

CCC1OC(=O)C(O)=C1C (stereo unspecified)
not listed: OR4K15 (Homo sapiens) | OR4K17 (Homo sapiens) | OR4K3 (Homo sapiens)
inactive: all other assays above

Cc1cnc(C)c(C)n1
not listed: OR4K15 (Homo sapiens) | OR4K17 (Homo sapiens) | OR4K3 (Homo sapiens)
inactive: all other assays above

CCCC(S)CCOC(C)=O (stereo unspecified)
not listed: OR4K15 (Homo sapiens) | OR4K17 (Homo sapiens) | OR4K3 (Homo sapiens)
inactive: all other assays above

CC(=O)c1c(C)c([N+](=O)[O-])c(C(C)(C)C)c([N+](=O)[O-])c1C
not listed: OR4K1 R304H | OR4K2 | OR4KF
inactive: all other assays above

CCCCC(S)C(C)CO (stereo unspecified)
inactive: OR4K13 (Homo sapiens) | OR4K14 (Homo sapiens) | OR4K15 (Homo sapiens) | OR4K17 (Homo sapiens) | OR4K2 (Homo sapiens) | OR4K5 (Homo sapiens)

CCCCCC(S)C(C)CO (stereo unspecified)
inactive: OR4K13 (Homo sapiens) | OR4K14 (Homo sapiens) | OR4K15 (Homo sapiens) | OR4K17 (Homo sapiens) | OR4K2 (Homo sapiens) | OR4K5 (Homo sapiens)

CCCCCC(=O)C(C)C(C)=O (stereo unspecified)
inactive: OR4K13 (Homo sapiens) | OR4K14 (Homo sapiens) | OR4K15 (Homo sapiens) | OR4K17 (Homo sapiens) | OR4K2 (Homo sapiens) | OR4K5 (Homo sapiens)

CC1=C(O)C(=O)C(C)O1 (stereo unspecified)
not listed: OR4K15 (Homo sapiens) | OR4K17 (Homo sapiens) | OR4K3 (Homo sapiens)
inactive: all other assays above

CCCCCCC=CCCC=O
not listed: OR4K3 (Homo sapiens) | OR4KF
inactive: all other assays above

CC1=NC(C)C(C)S1 (stereo unspecified)
not listed: OR4K15 (Homo sapiens) | OR4K17 (Homo sapiens) | OR4K3 (Homo sapiens)
inactive: all other assays above

CC(CO)CS (stereo unspecified)
inactive: OR4K13 (Homo sapiens) | OR4K14 (Homo sapiens) | OR4K15 (Homo sapiens) | OR4K17 (Homo sapiens) | OR4K2 (Homo sapiens) | OR4K5 (Homo sapiens)

CCC(S)C(C)CO (stereo unspecified)
inactive: OR4K13 (Homo sapiens) | OR4K14 (Homo sapiens) | OR4K15 (Homo sapiens) | OR4K17 (Homo sapiens) | OR4K2 (Homo sapiens) | OR4K5 (Homo sapiens)

CC1=C(O)C(=O)OC1C (stereo unspecified)
not listed: OR4K15 (Homo sapiens) | OR4K17 (Homo sapiens) | OR4K3 (Homo sapiens)
inactive: all other assays above
